# Compound activity deposited in PubChem BioAssay by several laboratories.
# Only some compounds are listed: those with a hit (about 4% of all), similar ones and a draw of the others.
# Yeast life ext: compounds extending yeast replicative lifespan, primary screen, S. cerevisiae, OD615; S. cerevisiae growth with nicotinamide; deaD strain in restrictive glucose medium; inhibition of the nicotinamide effect, % at 10 µM; 130,000 compounds, 0.68% hits;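 active = inhibition above a set limit, placed 3 SD over the median of all compounds, cut at about 26% in these data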;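 note: 0% = nicotinamide-treated wells and 100% = cells grown without nicotinamide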
#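 Test system – modified budding yeast, DeaD strain · Compound – single dose 10 µM compound, 0.25% DMSO · Times – culture preincubation 4 h, compound exposure 48 h, both 30 °C · Detection – optical density (absorbance) at 615 nm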
# MDM2 E3 inh: MDM2-luciferase reporter signal enhancers, primary screen, MDM2 E3 ligase inhibitor project, cell-based, luminescence, 1536-well. E3 ubiquitin-protein ligase Mdm2 (Homo sapiens), Q00987. cell-based MDM2 ubiquitination luciferase reporter, 2 h; 0 = plate control, 100 = twice control, blank-subtracted. signal enhancement, % at 5 µM. 210,000 compounds, 0.11% hits;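 active = signal enhancement of 30% or more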;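 note: luminescence tracks abundance of the self-degrading MDM2-luciferase fusion protein; higher signal means inhibition of MDM2 E3 ligase activity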
# Target sequence (Q00987 whole entry, looked up, the tested form may be a part): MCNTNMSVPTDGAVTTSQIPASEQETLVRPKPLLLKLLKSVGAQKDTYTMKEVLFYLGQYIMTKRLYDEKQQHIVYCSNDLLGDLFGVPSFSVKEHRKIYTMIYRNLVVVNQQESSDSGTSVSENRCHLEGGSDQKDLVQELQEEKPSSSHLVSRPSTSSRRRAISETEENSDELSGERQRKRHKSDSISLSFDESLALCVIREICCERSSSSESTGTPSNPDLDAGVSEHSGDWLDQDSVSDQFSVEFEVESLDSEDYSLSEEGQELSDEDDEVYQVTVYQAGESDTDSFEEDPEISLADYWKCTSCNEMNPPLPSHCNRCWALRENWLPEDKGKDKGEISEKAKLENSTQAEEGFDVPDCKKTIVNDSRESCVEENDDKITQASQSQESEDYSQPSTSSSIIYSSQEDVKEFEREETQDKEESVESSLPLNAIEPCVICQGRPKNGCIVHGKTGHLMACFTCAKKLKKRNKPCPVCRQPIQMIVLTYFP
#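 Assay system: mammalian cells stably expressing self-ubiquitinating, self-degrading MDM2 E3–luciferase fusion. Quantity: 2000 cells in each well. Medium: DMEM culture medium. Compound dosing: single-point 5 µM. Timing: cell settling 4 h, compound treatment 2 h, both 37 °C. Technique: luciferase luminescence. Read-out basis: percent signal gain over controls, blank-subtracted. Benchmarks: plate controls and plate blanks.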
# Yeast growth inh: growth inhibitors of yeast BB579 in restrictive medium, primary screen, yeast lifespan-shortening project, S. cerevisiae. inhibition, % at 10 µM. 140,000 compounds, 0.51% hits. OD615, 48 h;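 active = inhibition above a set limit, 3 SD over the mean compound inhibition, cut at about 44% in these data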
#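 Test system: DeaD yeast strain BB579 / Buffer or medium: restrictive glucose-based CSMM-D medium / Doses: single 10 µM dose / Schedule: 4 h cell preincubation, 48 h compound exposure, 30 °C humidified / Technique: culture absorbance at 615 nm / Controls: amphotericin B positive control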
# INS promoter inh: inhibitors of insulin promoter-driven GFP, primary screen, imaging, TRM-6 cells, eGFP reporter, cell count; reporter expression induced with tamoxifen; inhibition, % at 2 µM; 130,000 compounds, 0.9% hits; AID 1273, 2008;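 active = inhibition above the mean plus 3 SD, with well images judged a real hit on visual review, cut at about 60% in these data, passing the limit was not always enough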
# Measles CPE: compounds protecting cells from measles virus cytopathic effect, primary screen, measles RdRp inhibitor project, single point, MLSMR library, absorbance. Measles virus-infected cells, CPE protection. protection (pct of control), % at 4 µM. 140,000 compounds, 1.5% hits; in the data active = protection mostly above about 24%, no sharp cut-off; inactive = mostly below about 26%
# RAM inhibit: inhibitors of the yeast RAM network, primary screen, dse1pr::URA3 reporter, 5-FOA selection | S. cerevisiae dse1pr::URA3 reporter, 5-FOA growth OD615, 2 d; analog-sensitive cbk1-as2 kinase mutant strain | inhibition, % at 50 µM | 190,000 compounds, 1.8% hits | AID 868, 2007;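 active = inhibition above a set limit, 3 SD over mean compound inhibition, cut at about 8.4% in these data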;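 note: 0% = DMSO-only wells with no growth and 100% = 10 µM 1-NA-PP1 full growth; inhibition rescues growth on 5-FOA so higher OD means more RAM inhibition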
# RAM efflux-def: 5-FOA growth of efflux-deficient control yeast, dose response, counter-screen for RAM network inhibitor project, S. cerevisiae, OD615; shares compounds with RAM inhibit; AID 1305, 2008; 1,200 tested, under 10 active; max inhibition, %; S. cerevisiae efflux-deficient reporter strain, 5-FOA growth OD615, 2 days; call rule not given here;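 note: plate controls were vehicle for no effect and reference inhibitor for full effect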
# * = called active by the depositor; nt = no result given.
SMILES,Yeast life ext,MDM2 E3 inh,Yeast growth inh,INS promoter inh,Measles CPE,RAM inhibit,RAM efflux-def
CSc1ccc(/C=C/C(=O)c2ccc(NC(=O)Cc3ccccc3)cc2)cc1,-20,-5,-70,-3,18,14*,6
COCCNCC(=O)Nc1nc(C)cs1,nt,-94,nt,nt,nt,0,nt
CCOC(=O)CSc1n[nH]c(NC(=O)c2ccc(F)cc2)n1,-20,-12,-21,25,11,3,nt
O=C(OC(C(=O)Nc1cccc(C(F)(F)F)c1)c1ccccc1)C1CCCCC1 (stereo not drawn),0,-34,-31,13,3,14*,2
Cc1ccc(C(=O)Nc2cc(Cl)ccc2N2CCCCC2)s1,-6,-2,-12,-17,4,14*,2
O/N=C/c1cc(Br)ccc1OCc1ccc(F)cc1,nt,nt,nt,-19,nt,nt,nt
COc1ccc(-c2cc(C(=O)Nc3ccc(S(=O)(=O)Nc4onc(C)c4C)cc3)c3ccccc3n2)cc1,nt,-7,nt,nt,nt,nt,nt
O=C(N/N=C/c1ccc2c(c1)OCO2)C1COc2ccccc2O1 (stereo not drawn),-12,3,-15,nt,6,2,nt
CC(=O)Nc1nnc(COc2ccccc2)s1,nt,8,nt,nt,nt,0,nt
CCOC(=O)c1ccc2nc(NC(=O)C(C)C)sc2c1,-20,-15,-14,-40,3,0,nt
Cc1cccc(OCC(=O)O/N=C(\N)Cc2ccc([N+](=O)[O-])cc2)c1,nt,1,nt,nt,nt,18*,2
Cc1cccc(C(=O)Nc2cccc(OC(=O)c3cccc(C)c3)c2)c1,-12,-9,-22,13,1,14*,5
O=C1N=C(N2CCCC2)S/C1=C\C=C\c1ccccc1,nt,-50,nt,nt,nt,nt,nt
CCOC(=O)c1cnc(SC)nc1Oc1cccc(NC(=O)c2ccc(C)cc2)c1,5,-10,-52,18,3,18*,5
Clc1cccc(Cl)c1CSc1nnc(-c2sccc2-n2cccc2)o1,-9,6,-19,nt,29,17*,3
CCC(C)(C)NC(=O)c1ccc(S(=O)(=O)N2CCCCCC2)cc1,nt,-12,nt,14,nt,0,nt
COc1ccc(/C=C/C(=O)NCC(=O)N2CCC(N(C)CCN3CCOCC3)CC2)cc1OC,nt,-22,nt,-39,nt,1,nt
O=C(NCCc1ccccc1)c1c(O)c2cccc3c2n(c1=O)CC3,3,-11,-62,0,2,22*,2
CC(C)OC(=O)CC(=O)CSc1nc(-c2ccc(F)cc2)cc(-c2ccccc2)c1C#N,2,-1,-10,nt,10,14*,5
CCOC(=O)c1cnc(SC)nc1Nc1cccc2ccccc12,nt,nt,-2,12,13,7,nt
Cc1ccc(C)c(N2C(=O)c3cc(N4CCOCC4)c([N+](=O)[O-])cc3C2=O)c1,-1,12,-14,28,11,2,nt
COc1ccc(NC(=O)c2cc3c(=O)n4ccccc4nc3n2C)cc1OC,nt,-16,nt,-26,nt,3,nt
O=C(CCNC(=O)c1ccccc1Cl)Nc1cc(C(F)(F)F)ccc1Cl,-4,-4,-20,-13,10,1,nt
CCOC(=O)[C@H]1NN=C(C(=O)OC)[C@@H]1c1ccccc1,3,11,-49,-17,7,1,nt
Cc1ccc(S(=O)(=O)c2nc(Nc3ccccc3)sc2Cl)cc1,-7,-10,-29,nt,7,13*,2
SMILES,Yeast life ext,MDM2 E3 inh,Yeast growth inh,INS promoter inh,Measles CPE,RAM inhibit,RAM efflux-def
CSc1ccc(Cl)c(C(=O)NCCOc2cc(C(C)C)ccc2C)c1,-1,-4,-16,-67,10,14*,6
COC(=O)c1cc(=O)n(CCc2ccccc2)c(=Nc2ccc(F)cc2)s1,-4,-1,-34,nt,28,12*,5
CCCCOc1ccc(C(=O)N/C(=C\c2cccc([N+](=O)[O-])c2)C(=O)OCc2ccco2)cc1,9,-2,-34,nt,28,11*,2
CCCCN(CC(=O)NCc1ccc(Cl)cc1)S(=O)(=O)c1ccc2c(c1)OCCO2,11,-11,-59,-8,2,13*,3
COC(=O)c1cc(=O)n(Cc2ccc3c(c2)OCO3)c(=Nc2ccc(F)c(Cl)c2)s1,-8,-17,6,nt,12,3,nt
Cc1ccc(S(=O)(=O)NCCSc2nnnn2-c2ccccc2)cc1,nt,-8,-8,-25,11,2,nt
CCCCCc1c(C)nc(N2CCc3ccccc3C2)[nH]c1=O,-1,-8,-64,-72,9,3,nt
Nc1nc(-c2ccccc2)c(N=Nc2cccnc2)s1,nt,-17,nt,nt,nt,13*,2
C/C=C/c1ccc(OCC(=O)OCc2csc(Nc3ccc(C)cc3)n2)c(OC)c1,-2,-4,-9,48,16,12*,4
Cc1ccc(NC(=O)CSc2nnc(-c3cccs3)n2Cc2ccco2)cc1,-14,6,2,-35,4,12*,1
CCn1cc(C(=O)OCC(=O)c2ccccc2)c(=O)c2ccc(C)nc21,nt,2,nt,-17,nt,18*,2
COc1ccccc1OCC(=O)Nc1ccc(-c2nnc(-c3ccco3)o2)cc1,nt,6,nt,-56,nt,12*,2
Cc1ccc(NC(=O)c2ccccc2F)cc1S(=O)(=O)N1CCCCCC1,nt,-15,nt,0,nt,13*,2
C/C=C(/C)C(=O)O[C@@H]1c2c(ccc3ccc(=O)oc23)O[C@@H]1C(C)(C)OC(=O)/C(C)=C\C,7,nt,-54,-5,1,18*,5
CCCC(=O)Oc1c(S(=O)(=O)c2ccc(C)cc2)c(C)nn1C(C)(C)C,nt,-7,nt,-36,nt,12*,2
CCn1c(=O)c(C(=O)NCCc2ccccc2)c(O)c2ccccc21,-1,-12,-38,0,11,12*,4
CCn1c(SCc2nc3ccccc3c(=O)[nH]2)nc2ccccc21,nt,-23,nt,nt,nt,12*,5
O=C(CSc1cccc(C(F)(F)F)c1)Nc1cc(S(=O)(=O)N2CCCC2)ccc1Cl,11,11,-51,-44,5,16*,1
